This is an account of results in ChEMBL document CHEMBL3352516, “Synthesis and biological evaluation of largazole analogues with modified surface recognition cap groups” (2014).

Active and inactive are the calls of the source. The calls are words filed in the database; no cut-off is given here.

Assay [1] deals with HCT-116. Kind of assay: Growth inhibition of human HCT116 cells at 5 uM after 96 hrs by MTS assay. It is filed as functional, cell-based. In short, it runs like this:
(§1)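 HCT116 colorectal cells seeded at 3×10⁴ cells/well in quadruplicate, attached overnight, then medium replaced with compound-containing medium; 96 h at 37 °C, 5% CO₂. CellTiter 96 One Solution MTS added, 1.5 h at 37 °C, absorbance at 490 nm. Two experiments, each with 4 replicates, mean with SEM; GI50 taken from growth curves.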

In assay [2] the target is Histone deacetylase 1 (Homo sapiens) (UniProt Q13547). Kind of assay: Inhibition of human HDAC1 (unknown origin) at 1 uM using Fluor de Lys substrate fluorimetric assay. In short, it runs like this: (§2)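 Recombinant HDAC1 incubated 1 h with inhibitor (0–1 μM) and class I-specific Fluor de Lys substrate, then developer added and fluorescence read. Compound with substrate and developer but no enzyme served as interference control. Three experiments, each in triplicate.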
Sequence of Histone deacetylase 1 (Homo sapiens) (Q13547 whole entry): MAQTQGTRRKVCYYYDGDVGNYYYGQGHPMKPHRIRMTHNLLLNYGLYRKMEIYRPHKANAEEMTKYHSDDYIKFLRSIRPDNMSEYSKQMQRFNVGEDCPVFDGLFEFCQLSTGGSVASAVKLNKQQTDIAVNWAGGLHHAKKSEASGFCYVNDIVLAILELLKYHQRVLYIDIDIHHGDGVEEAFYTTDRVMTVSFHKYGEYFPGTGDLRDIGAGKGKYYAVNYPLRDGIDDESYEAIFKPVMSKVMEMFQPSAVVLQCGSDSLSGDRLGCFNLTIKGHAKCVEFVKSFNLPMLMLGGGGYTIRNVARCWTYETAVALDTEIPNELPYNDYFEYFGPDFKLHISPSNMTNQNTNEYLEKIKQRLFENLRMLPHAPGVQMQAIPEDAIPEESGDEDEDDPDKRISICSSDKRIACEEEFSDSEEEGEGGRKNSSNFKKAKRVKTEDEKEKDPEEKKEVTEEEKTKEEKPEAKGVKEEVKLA

For assay [3], the target named is T1, Histone deacetylase (Homo sapiens) (UniProt Q13547+O15379+Q9UBN7+Q92769+Q9UQL6+Q8WUI4+Q9BY41+Q96DB2+P56524+Q9UKV0+Q969S8). Kind of assay: Inhibition of human HDAC in human HCT116 cells assessed as global histone H3 lysine-9 acetylation levels at 0.01 to 1 uM after 24 hrs by Western blotting method. As to conditions: HCT-116. The format is cell-based. The method in brief:
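HCT116 cells treated 24 h with 10 nM, 100 nM or 1 μM compound, or DMSO. Western blot probed with anti-acetyl-H3 primary antibody and β-actin as loading control. Detection by dye-conjugated secondary antibodies on an infrared scanner.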
On the technique in general: In western blotting, separated proteins are transferred to a membrane and probed.

Assay [4] deals with T1, Histone deacetylase (Homo sapiens). As to conditions: HCT-116, 1 uM.
In assay [5] the target is T2, Protein deacetylase HDAC6 (Homo sapiens) (UniProt Q9UBN7).
T2 sequence (whole entry): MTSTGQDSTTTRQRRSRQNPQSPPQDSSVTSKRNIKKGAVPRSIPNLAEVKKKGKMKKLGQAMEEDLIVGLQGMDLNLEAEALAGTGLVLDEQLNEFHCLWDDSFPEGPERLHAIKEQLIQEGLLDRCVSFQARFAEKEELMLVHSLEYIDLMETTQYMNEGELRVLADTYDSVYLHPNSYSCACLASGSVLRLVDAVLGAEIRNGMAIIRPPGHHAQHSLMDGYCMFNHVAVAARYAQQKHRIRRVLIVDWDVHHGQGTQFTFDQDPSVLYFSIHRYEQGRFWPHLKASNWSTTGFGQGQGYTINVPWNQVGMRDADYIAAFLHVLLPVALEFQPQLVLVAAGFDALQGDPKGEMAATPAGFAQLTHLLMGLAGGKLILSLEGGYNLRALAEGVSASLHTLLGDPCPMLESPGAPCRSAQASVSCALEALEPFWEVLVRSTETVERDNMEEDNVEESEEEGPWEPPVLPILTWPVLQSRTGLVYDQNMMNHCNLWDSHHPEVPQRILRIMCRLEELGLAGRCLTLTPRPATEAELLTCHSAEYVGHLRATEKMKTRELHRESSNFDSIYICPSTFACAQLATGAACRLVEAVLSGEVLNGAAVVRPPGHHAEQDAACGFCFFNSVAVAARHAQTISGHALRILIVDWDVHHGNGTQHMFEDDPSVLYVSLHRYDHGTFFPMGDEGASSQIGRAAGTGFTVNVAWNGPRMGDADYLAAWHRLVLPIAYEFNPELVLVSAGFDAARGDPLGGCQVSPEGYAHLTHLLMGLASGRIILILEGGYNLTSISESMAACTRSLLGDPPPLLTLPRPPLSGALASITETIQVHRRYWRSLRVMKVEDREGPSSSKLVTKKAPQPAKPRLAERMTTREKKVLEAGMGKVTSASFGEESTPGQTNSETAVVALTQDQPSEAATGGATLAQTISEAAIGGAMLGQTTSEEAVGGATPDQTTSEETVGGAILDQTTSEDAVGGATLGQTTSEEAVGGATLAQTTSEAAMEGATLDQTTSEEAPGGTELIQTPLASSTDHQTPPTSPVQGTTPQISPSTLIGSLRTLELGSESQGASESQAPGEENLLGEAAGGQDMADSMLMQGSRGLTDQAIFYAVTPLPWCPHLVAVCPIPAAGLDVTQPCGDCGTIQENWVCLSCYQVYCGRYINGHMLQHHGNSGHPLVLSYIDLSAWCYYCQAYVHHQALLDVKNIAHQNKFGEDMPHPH
Kind of assay: Inhibition of human HDAC6 (unknown origin) at 0.01 to 5 uM using Fluor de Lys substrate fluorimetric assay. In short, it runs like this: (§3)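 Recombinant HDAC6 incubated 1 h with inhibitor (0–5 μM) and class II-specific Fluor de Lys substrate, then developer added and fluorescence read. Compound with substrate and developer but no enzyme served as interference control. Three experiments, each in triplicate.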

Assay [6] deals with Histone deacetylase 1 (Homo sapiens) (UniProt Q13547). Kind of assay: Inhibition of human HDAC1 (unknown origin) at 0.1 uM using Fluor de Lys substrate fluorimetric assay. The method in brief:
as §2

In assay [7] the target is T2, Protein deacetylase HDAC6 (Homo sapiens). Kind of assay: Inhibition of human HDAC6 (unknown origin) at 5 uM using Fluor de Lys substrate fluorimetric assay. The method in brief:
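Recombinant HDAC6 from a fluorimetric kit, with a substrate specific for class II activity. Enzyme, inhibitor (0–5 μM) and Fluor de Lys substrate incubated 1 h, then developer added before the fluorescence read. Compound-only controls without enzyme, with substrate and developer, checked for signal interference. Three independent experiments, each in triplicate.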

In assay [8] the target is Histone deacetylase 1 (Homo sapiens) (UniProt Q13547). Kind of assay: Inhibition of human HDAC1 (unknown origin) at 0.01 to 1 uM using Fluor de Lys substrate fluorimetric assay.
Assay [9] is described as follows: Growth inhibition of human HCT116 cells after 96 hrs by MTS assay. The format is functional. As to conditions: HCT-116, 96 h. The method in brief:
as §1
Background: Formazan colour is commonly taken as a measure of viable cells.

In assay [10] the test system is HCT-116. Kind of assay: Inhibition of cell proliferation of human HCT116 cells at […] after 96 hrs by MTS assay. It is filed as functional, cell-based. In short, it runs like this: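 HCT116 colorectal cells seeded at 3×10⁴ cells/well in quadruplicate, left to attach overnight, then given fresh medium with compound for 96 h at 37 °C, 5% CO₂. MTS reagent added for 1.5 h, absorbance read at 490 nm. Mean of two experiments, each with 4 replicates.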

Assay [11] deals with T2, Protein deacetylase HDAC6 (Homo sapiens). Kind of assay: Inhibition of human HDAC6 (unknown origin) at 1 uM using Fluor de Lys substrate fluorimetric assay. In short, it runs like this:
as §3

`CCCCCCCC(=O)SCC/C=C/[C@@H]1CC(=O)NCc2nc(cs2)C2=N[C@](C)(CS2)C(=O)N[C@@H](C(C)C)C(=O)O1`: the “growth inhibition (GI)” value in the assay on HCT-116 [1] was “inactive”. Moreover, in assay [2], the inhibition was less than 15%. In assay [3], the inhibition result was “inactive”. Further, the inhibition entry in assay [4] was “Active”.

Turning to `CCCCCCCC(=O)SCC/C=C/[C@@H]1CC(=O)NCc2nc(cs2)C2=N[C@@](C)(CS2)C(=O)N[C@H](Cc2cccc3ccccc23)C(=O)O1`, the “growth inhibition (GI)” value in the assay on HCT-116 [1] is “inactive”. The inhibition entry in [5] and in assay [3] was “inactive” each time. Moreover, the inhibition in [2] was less than 15%.

For the compound `CCCCCCCC(=O)SCC/C=C/[C@@H]1CC(=O)NCc2nc(cs2)C2=N[C@@](C)(CS2)C(=O)N[C@@H](C(C)C)C(=O)O1`, the inhibition entry in assay [5], in [3] and in assay [8] was “Active” in each case. Moreover, the inhibition was more than 90% in [2], 15% in assay [6] and 75% in assay [7].

As for `C=CC[C@@H]1NC(=O)[C@]2(C)CSC(=N2)c2csc(n2)CNC(=O)C[C@@H](/C=C/CCSC(=O)CCCCCCC)OC1=O`, in assay [9], the 50% growth inhibitory concentration (GI50) came out at 10 nM. Besides, the inhibition result (with HCT-116 [10]; in [6]) was “inactive” throughout. Further, the inhibition in [2] is more than 90%; in assay [11], 50%; in [7], 55%. The inhibition entry in assay [3] and in [8] was “Active” throughout.

For `CCCCCCCC(=O)SCC/C=C/[C@@H]1CC(=O)NCc2nc(cs2)C2=N[C@@](C)(CS2)C(=O)N[C@@H](Cc2cccc3ccccc23)C(=O)O1`, in [9], the GI50 turned out to be 56 nM. For the same compound, the inhibition result with HCT-116 [10] was “inactive”. Also, the inhibition in [2] is more than 90%; in assay [6] it was 15%; in assay [11], 50%; in [7] it was 50%. Besides, the inhibition entry in [3] and in [8] was “Active” each time.

A word on the inhibition: it is the change of the read-out against control, counted positive when it falls. Usually GI50 stands for the concentration that inhibits growth by half.
